Assay outcomes deposited in PubChem by Broad Institute.
The list is not random: actives were taken first. Their share in the collection is about 2.9%.
INS-1E GSIS act = GLuc luminescence reporter in INS-1E cells, primary screen for activators of glucose-dependent secretion of insulin | activation, % at 16.6 µM | 0.61% of 370,000 active | INS-1E GLuc reporter insulin secretion, 2-3 h;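 active = lowest replicate activation of at least 40%, so every replicate reaches that level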;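 also: 0% = median of neutral control wells and 100% = median of IBMX positive control wells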
Env fusion inh = inhibitors of HIV-1 Env-driven cell-cell fusion, primary screen, HeLa-JRFL effector, CEM21 target cells, luciferase. inhibition, % at 12.3 µM. 1.1% of 360,000 active;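 active = mean replicate inhibition score of at least 50 and every replicate individually at or above 50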;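 also: 0% = plate neutral controls and 100% = maraviroc near 300 nM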
PAX8 inh HTS = inhibitors of PAX8-driven TPO luciferase reporter, primary screen, RMG-I cells, single concentration. SteadyGlo, 24 h. inhibition, % at 12.6 µM. 1.2% of 360,000 active. AID 652154, 2013;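 active = mean replicate inhibition at least 60% with every replicate also reaching 60%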;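 also: luciferase light reporting Pax8 driven TPO promoter activity; plate controls were median of neutral control wells for no effect and mitoxantrone controls for full effect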
Cneo AK release = Cryptococcus neoformans cell lysis inducers, primary screen, AK release luminescence, single concentration | lysis activity, % at 15 µM | C. neoformans lysis, adenylate kinase release luminescence, 4 h; normalised: neutral wells 0, clomiphene wells 100 | 0.2% of 360,000 active;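 active = mean lysis activity across replicates of at least 80%, whatever share of replicates individually reach that level; inactive = mean lysis activity below 80%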
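Material: C. neoformans cells; Schedule: 4 h static compound exposure, 37 °C, read 1 h post-reagent; Measured by: adenylate kinase release luminescence; Read-out: signal increase indicating cell lysis; Controls: Clomiphene as positive lysis control.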
dFosB act = activators of delta FosB homodimer, primary screen, biochemical, fluorescence polarization, TAMRA-CDK5 oligo, single point; Protein FosB (Mus musculus), P13346; purified delta FosB; percent of positive-control signal above neutral wells; activation, % at 25 µM; 0.99% of 340,000 active; AID 493131, 2011;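 active = mean activation above about 17%, with every replicate also reaching it, limit read from the data, passing the limit was not always enough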
Target sequence (P13346 whole entry, looked up): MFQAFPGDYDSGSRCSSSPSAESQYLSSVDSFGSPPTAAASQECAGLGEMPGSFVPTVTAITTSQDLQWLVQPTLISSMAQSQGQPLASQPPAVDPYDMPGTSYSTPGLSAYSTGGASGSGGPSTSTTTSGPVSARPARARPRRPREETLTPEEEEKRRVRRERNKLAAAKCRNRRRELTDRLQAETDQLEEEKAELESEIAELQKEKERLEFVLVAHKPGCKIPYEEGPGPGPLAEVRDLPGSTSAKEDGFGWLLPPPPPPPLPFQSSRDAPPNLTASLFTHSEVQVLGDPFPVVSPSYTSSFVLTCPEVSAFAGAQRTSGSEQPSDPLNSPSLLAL
CDK5 inh = inhibitors of human CDK5/p35 kinase, primary screen, biochemical, single concentration; Recombinant CDK5/p35, ADP-Glo luminescence, 60 min; Cyclin-dependent kinase 5 (Homo sapiens) + Cyclin-dependent kinase 5 activator 1 (Homo …; AID 488839, 2010; inhibition, % at 10 µM; 0.01% of 330,000 active;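 active = highest replicate inhibition of at least 50% and at least 75% of replicates reaching 50%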;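 also: plate controls were DMSO neutral control for no effect and GW8510 at 10 µM for full effect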
Active calls of the source: *; i = inactive; · = no result shown; [ ] = remark or other dose.

SMILES	INS-1E GSIS act	Env fusion inh	PAX8 inh HTS	Cneo AK release	dFosB act	CDK5 inh
O=C(C[C@H]1C[C@@H]2c3cc(NC(=O)C4CCC4)ccc3O[C@@H]2[C@@H](CO)O1)NCC(F)(F)F	-3	88*[16.7 µM]	5	-13	·	·
Cc1ccsc1/C=N/NC(=O)c1cc(-c2ccncc2)nc2ccccc12	-12	-261	69*	·	-22	-2
CC(C)CC(COCc1cccc(C(F)(F)F)c1)N1CCN(C(=O)c2cccc(C(F)(F)F)c2)CCC1=O (stereo not given)	-2	67*	30	0	-14	0
O=C(c1cccc(F)c1)N1CCCCN2[C@@H](CO)[C@H](c3ccc(-c4ccncc4)cc3)[C@@H]2C1	13	·	-32	112*	·	·
C[C@@H]1CN([C@H](C)CO)C(=O)c2cc(NC(=O)Nc3ccc4c(c3)OCO4)ccc2O[C@@H](C)CCCCO[C@H]1CN(C)Cc1ccc(C(F)(F)F)cc1	6	49[16.7 µM]	85*	3	·	·
OCCCNc1c2ccccc2nc2ccccc12	-11	-1	33	-2	19*	1
C[C@H]1CN([C@@H](C)CO)C(=O)c2c(c3ccccc3n2C)-c2ccccc2CO[C@H]1CN(C)S(=O)(=O)c1ccccc1F	4	·	·	·	·	·
Cc1cccc(Nc2nc(NCCCN3CCOCC3)nc(N)c2[N+](=O)[O-])c1	·	·	16	0	37*	1
Cc1ccc(N/C=C/c2onc(C)c2[N+](=O)[O-])cc1	-19	-151	-11	5	-4	1
C[C@H](CO)N1C[C@H](C)[C@@H](CN(C)Cc2ccc(-c3ccccc3)cc2)Oc2ccc(NC(=O)Cc3ccccc3)cc2CC1=O	-19	-19[16.7 µM]	94*	0	·	·
CCc1nnc(NC(=O)CSc2nnc(-c3ccccc3NC(=O)c3ccccc3)o2)s1	52*	-19	·	-3	-2	10
O=[N+]([O-])c1cccc(-c2nc(-c3ccccc3)c(-c3cccs3)[nH]2)c1	48*	·	·	4	9	-2
O=C(COC(=O)c1ccc(Br)cc1)NC1CCCC1	18	-3	-6	-1	-1	1
C[C@@H]1CCCCO[C@H](CN(C)Cc2ccc(C(F)(F)F)cc2)[C@H](C)CN([C@@H](C)CO)C(=O)c2cc(NC(=O)Nc3ccc(F)cc3)ccc2O1	11	44[16.7 µM]	91*	43	·	·
CC(C)C(=O)Nc1ccc2c(c1)C(=O)N(C)[C@H]1CC[C@@H](CC(=O)Nc3ccccc3)O[C@@H]1CO2	4	7[16.7 µM]	3	-3	·	·
CCOC(=O)Cc1c(C)nc2c(-c3ccc(OC)cc3)c(C)nn2c1C	·	64*	·	-1	-9	4
O=C(O)C1CCCN1c1nc(-c2ccc(Cl)c(Cl)c2)cc(C(F)(F)F)n1 (stereo not given)	-6	·	77*	0	-10	0
COc1ccc(/C=C2\SC(=S)N(CCC(=O)Nc3ccccc3C(=O)O)C2=O)cc1	14	19	1	8	1	3
O=C(C[C@@H]1CC[C@@H]2[C@H](COC[C@@H](O)CN2CCC(F)(F)F)O1)NCC1CC1	-4	·	-19	0	·	·
Cc1cccc(CSC(Nc2ccc(F)cc2)=C(C#N)C#N)c1	-33	19	51	·	-2	1
O=C(c1ccc2c(c1)OCO2)N1C[C@H]2[C@@H](c3ccccc31)[C@H](CO)N2C(=O)CC1CC1	11	·	-2	52	·	·
CO[C@H]1CN(C)C(=O)c2cc(NC(=O)C3CCCC3)ccc2OC[C@H](C)N(C)C[C@@H]1C	6	·	2	1	·	·
Cc1noc(C)c1NC(=O)Nc1ccc2c(c1)C(=O)N([C@H](C)CO)C[C@H](C)[C@H](CN(C)C(=O)NC(C)C)OCCCC[C@H](C)O2	21	3[16.7 µM]	5	1	·	·
Cn1cnnc1SCC(=O)NC1CCCc2ccccc21 (stereo not given)	2	11	10	·	-7	-1
C[C@@H]1CN([C@@H](C)CO)C(=O)c2cc(C#CC3(O)CCCC3)cnc2O[C@@H]1CN(C)Cc1cccnc1	17	-23[16.7 µM]	·	·	·	·
SMILES	INS-1E GSIS act	Env fusion inh	PAX8 inh HTS	Cneo AK release	dFosB act	CDK5 inh
COc1ccc(C(C)=O)cc1CSc1nc2ccccc2c(=O)n1-c1ccccc1	34	0	-13	0	-3	0
O=S(=O)(CCSc1nc2ccccc2s1)c1nc2ccccc2s1	·	29	104*	0	-11	·
O=C(CSc1nc(CCC2CCCC2)nc2ccccc12)NCc1ccc2c(c1)OCO2	-2	40	1	115*	1	-1
COc1cccc(C#Cc2ccc([C@H]3[C@@H](C#N)N(C(=O)C4CCCC4)[C@@H]3CO)cc2)c1	-4	·	·	·	·	·
Cn1c(=O)oc2cc(S(=O)(=O)N3CCCCC3)ccc21	16	21	9	0	1	0
COc1ccc(CN(C)C[C@@H]2OCCCC[C@H](C)Oc3ccc(NC(=O)Nc4ccc(F)cc4)cc3C(=O)N([C@H](C)CO)C[C@@H]2C)cc1	-14	-1[16.7 µM]	54	2	·	·
Cc1ccc(S(=O)(=O)N[C@@H]2C=C[C@H](CC(=O)N3CCC(Cc4ccccc4)CC3)O[C@H]2CO)cc1	-5	13[16.7 µM]	-22	3	·	·
CCOc1ccc(-n2c(=S)sc3c(=O)[nH]c(SCC(=O)NCC4CCCO4)nc32)cc1 (stereo not given)	-3	·	110*	-1	3	-1
COc1ccc(CN(C)C[C@@H]2OCCCC[C@@H](C)Oc3ccc(NC(=O)Nc4ccc5c(c4)OCO5)cc3C(=O)N([C@@H](C)CO)C[C@H]2C)cc1	-30	9[16.7 µM]	-16	2	·	·
COc1ccc(NC(=O)C2(C)CCN2Cc2ccc(SC)cc2)cc1OC (stereo not given)	-17	36	-7	-1	·	·
CCc1ccc(Nc2n[n+](-c3ccccc3)c(-c3ccc(N(CC)CC)cc3)s2)cc1	-45	39	82*	16	75*	-1
C[C@H](CO)N1C[C@H](C)[C@H](CN(C)C(=O)Nc2cccc3ccccc23)Oc2ccc(NC(=O)Nc3ccc(C(F)(F)F)cc3)cc2C1=O	7	56*[16.7 µM]	-23	0	·	·
O=C(c1cccs1)N1CCC2(O)CCCCC2C1c1ccc(F)cc1 (stereo not given)	54*	2	6	·	-2	-2
CO/N=C/c1ccc(N2CCN(C(=O)c3cccc(C(F)(F)F)c3)CC2)c([N+](=O)[O-])c1	-12	68*	·	·	-17	0
COc1ccc(CNC(=O)CC2C(=O)NCCN2C2Cc3ccccc3C2)cc1 (stereo not given)	19	61*	18	-1	-8	-1
COc1cc(/C=N/Nc2ccc(C(F)(F)F)cn2)ccc1O	-10	-16	1	·	-4	17
CCCC(=O)Nc1c(C(=O)OCC)oc2ccccc12	41*	0	-25	16	-1	2
Brc1ccc(N=Nc2ccc3ccccc3n2)cc1	14	29	79*	-20	-2	5
COc1ccc(C(=O)N/N=C/c2c(C)[nH]c(=O)[nH]c2=O)cc1	1	-5	-1	1	3	2
CN1C(=O)c2cc(NS(=O)(=O)c3cccc(F)c3)ccc2OC[C@H]2O[C@@H](CC(=O)O)CC[C@@H]21	3	·	-46	-2	·	·
